In the library only some 2.3% were active in any assay of this set; here they are far more common.
TRPC6 activator = activates the mouse TRPC6 cation channel. Q61143. HEK293-TRPC6 membrane potential dye fluorescence; stronger effect = higher value. B-score at 10 µM. actives 0.13% (n = 310,000);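 active means B-score of the integrated fluorescence ratio above library mean plus 3 SD, and starting fluorescence ratio within library mean plus 5 SD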;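 further: higher score means more depolarization so channel activation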
TRPC4 block = TRPC4 (mouse) channel inhibition; B-score at 10 µM; Q9QUQ5; AID 2247; actives 0.39% (n = 300,000); HEK293 TRPC4beta/mu-opioid, DAMGO-evoked Fluo4 calcium flux; stronger effect = lower value;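 active means B-score over 3 SD under the library average, no early fluorescence shift, positive overall ratio signal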
Target sequence (Q9QUQ5 whole entry, looked up): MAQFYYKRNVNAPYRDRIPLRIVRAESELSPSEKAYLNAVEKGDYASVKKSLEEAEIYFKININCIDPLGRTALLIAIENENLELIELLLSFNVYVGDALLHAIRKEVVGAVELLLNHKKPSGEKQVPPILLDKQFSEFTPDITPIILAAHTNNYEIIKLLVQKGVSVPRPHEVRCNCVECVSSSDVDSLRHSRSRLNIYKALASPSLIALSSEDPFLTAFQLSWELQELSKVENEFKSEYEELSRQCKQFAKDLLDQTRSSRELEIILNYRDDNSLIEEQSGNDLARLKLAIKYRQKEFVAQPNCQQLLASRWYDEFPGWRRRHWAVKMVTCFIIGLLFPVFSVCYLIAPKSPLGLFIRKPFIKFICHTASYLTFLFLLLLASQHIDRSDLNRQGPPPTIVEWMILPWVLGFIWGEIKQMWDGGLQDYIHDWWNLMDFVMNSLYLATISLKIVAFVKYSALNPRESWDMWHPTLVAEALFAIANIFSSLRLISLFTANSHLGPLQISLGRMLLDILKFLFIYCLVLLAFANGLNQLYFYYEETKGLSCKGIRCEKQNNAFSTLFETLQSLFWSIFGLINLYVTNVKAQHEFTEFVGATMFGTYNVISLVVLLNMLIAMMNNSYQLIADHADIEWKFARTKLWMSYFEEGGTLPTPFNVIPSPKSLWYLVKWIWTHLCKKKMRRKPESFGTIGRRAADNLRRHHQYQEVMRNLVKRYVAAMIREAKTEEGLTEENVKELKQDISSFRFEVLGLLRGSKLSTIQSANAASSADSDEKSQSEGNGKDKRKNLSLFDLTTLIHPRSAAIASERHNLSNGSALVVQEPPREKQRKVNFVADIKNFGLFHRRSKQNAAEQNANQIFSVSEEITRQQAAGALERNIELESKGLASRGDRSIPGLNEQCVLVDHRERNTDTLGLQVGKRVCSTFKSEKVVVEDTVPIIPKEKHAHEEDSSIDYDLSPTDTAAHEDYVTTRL
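Signal: kinetic Fluo4 fluorescence imaging of calcium influx. Material: stable TRPC4beta/mu-opioid receptor HEK293 cells. Probe or stimulus: DAMGO in two steps, submaximal then maximal.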
CR mimetic SO = caloric restriction mimetics inhibiting age-related superoxide in yeast | actives 0.18% (n = 330,000) | S. cerevisiae aged cells, superoxide DHE fluorescence; stronger effect = lower value | superoxide response (% of plate mean), % at 10 µM | AID 2690;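 active means superoxide response under a set limit, about three screen SD below normal, cut at about 65% in these data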;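 further: yeast aged for seven days with compound at 30 °C before DHE staining; 100% = average MFI of all compound-treated wells on the plate with controls excluded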
TRPC6 inhibitor = mouse TRPC6 channel inhibition | HEK293-TRPC6, membrane potential dye, ACh-evoked depolarization; stronger effect = lower value | B-score at 10 µM | actives 1.1% (n = 310,000);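 active means B-score under library mean minus 3 SD, initial fluorescence not abnormally high, positive integrated signal ratio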;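 further: B-score derived from integrated fluorescence ratio over the kinetic read; more negative B-score means stronger inhibition of depolarization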
TRPC4 PAM = allosterically enhances the mouse TRPC4 cation channel | HEK293 TRPC4beta/mu-opioid, DAMGO EC20, Fluo-4 Ca2+ flux; stronger effect = higher value | B-score at 10 µM | actives 0.42% (n = 310,000) | AID 2227;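 active means B-score of calcium response area above 5 SD of library B-scores, with initial fluorescence ratio within 5 SD of library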;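 further: B-score of integrated fluorescence ratio over time as area under calcium response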
TRPC4 act = TRPC4 (mouse) channel activation | Q9QUQ5 | HEK293 TRPC4beta/mu-opioid, Fluo4 calcium fluorescence; stronger effect = higher value | B-score at 10 µM | actives 0.49% (n = 310,000) | AID 2237;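 active means B-score above 5 SD of library B-scores, and initial fluorescence ratio not above library mean plus 5 SD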;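 further: positive B-score marks a calcium rise read as TRPC4 activation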
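Incubation: 45 min room-temperature Fluo4 loading, 110 s read / System: HEK293 cells stably co-expressing mouse TRPC4beta and mu-opioid receptor / Signal: Fluo4 fluorescence, kinetic / Control set: buffer (low) and maximal DAMGO (high) / Measure: integrated baseline-normalised fluorescence ratio, converted to per-well B score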
Superoxide pick = confirmation of caloric restriction mimetics inhibiting yeast age-related superoxide; superoxide response (% of plate), % at 10 µM; actives 1% (n = 850); shares compounds with CR mimetic SO; AID 434994; S. cerevisiae aging, superoxide DHE fluorescence; stronger effect = lower value;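 active means superoxide signal below 65% of the plate average of sample wells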;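 further: cells aged with compound for 7 days at 30 degrees C before staining; 100% equals mean DHE fluorescence of all compound wells on the plate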
DHE counter = compound alters DHE oxidation or fluorescence in yeast; shares compounds with CR mimetic SO; S. cerevisiae BY4741, flow cytometry; stronger effect = lower value; fluorescence response, % at 10 µM; 850 tested, under 10 active; AID 435000;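 active means fluorescence response below 15%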;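 further: percent of the mean fluorescence averaged over all compound wells on the plate; lower means stronger quenching of DHE signal or ROS scavenging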
Active calls of the source: *; i = inactive; . = not tested or not shown.

SMILES	TRPC6 activator	TRPC4 block	CR mimetic SO	TRPC6 inhibitor	TRPC4 PAM	TRPC4 act	Superoxide pick	DHE counter
CCCCN(CC)Cc1ccc(CNC(=S)Nc2ccc(C)cc2Cl)o1	i	i	104.0	i	i	i	.	.
CCOc1ccc(-c2cc(C(=O)N/N=C(\C)c3cccnc3)c3ccccc3n2)cc1	i	i	90.5	i	i	i	.	.
CCCNC(=O)CSc1nnc(-c2ccc(F)cc2)o1	i	i	126.7	i	i	i	117.2	100.3
O=C(CSc1nnc(-c2ccc(O)cc2)n1Cc1ccco1)N1CCc2ccccc2C1	i	i	60.4*	i	i	i	92.2	92.0
O=C(CSc1ncn[nH]1)Nc1ccc(Br)cc1F	i	i	95.0	i	i	i	.	.
COCc1nnc(NC(=O)c2ccc(S(=O)(=O)N3CCOCC3)cc2)o1	i	i	102.6	i	i	i	118.1	116.8
CCC(C)(C)c1ccc(OCCCC[n+]2ccccc2)c(C(C)(C)CC)c1	i	i	81.1	i	i	i	93.8	92.7
Cc1nnsc1C(=O)NNC(=O)c1ccc(C(F)(F)F)cc1	i	i	63.5*	i	i	i	110.5	97.4
Cc1ccc(N2CCN(C(=O)c3cccc([N+](=O)[O-])c3)CC2)cc1Cl	i	i	112.0	i	i	i	87.8	98.7
CCN(CC)C(=O)CSc1nnc(-c2ccccc2)o1	i	i	97.9	i	i	i	95.5	95.9
CCc1ccc(NC(=O)CCS(=O)(=O)c2ccc(Cl)cc2)cc1	i	i	51.4*	i	i	i	84.0	95.1
COc1cccc2[nH]c3c(N4CCc5ccccc5C4)ncnc3c12	i	i	88.4	i	i	i	.	.
COc1ccccc1C(=O)Nc1ccnn1C1CCN(CCCC2CCCC2)CC1	i	i	92.3	i	i	i	.	.
CCc1cccc(C)c1NC(=O)COC(=O)c1ccc2c(c1)S(=O)(=O)c1ccccc1C2=O	i	i	58.5*	i	i	i	93.6	96.1
COCc1nnc(NC(=O)c2ccc(S(=O)(=O)N3CCCc4ccccc43)cc2)o1	i	i	96.4	i	i	i	101.5	95.5
COc1ccccc1-c1nnc(NC(=O)c2ccc(S(=O)(=O)N3CCOCC3)cc2)o1	i	i	92.9	i	i	i	90.9	93.3
Cc1cc(=O)[nH]c(-c2cccnc2)n1	i	i	93.0	i	i	i	.	.
Cc1ccc(C(=O)N2CCN(c3ccccc3Cl)CC2)cc1[N+](=O)[O-]	i	i	73.4	i	i	i	92.3	98.9
COc1ccc(C(=O)N(c2ccccc2)C2C=CS(=O)(=O)C2)cc1 (stereo not given)	i	i	99.2	i	i	i	.	.
Cn1c(=O)c2[nH]c(-c3cccnc3)nc2n(C)c1=O	i	i	58.0*	i	i	i	90.9	91.9
CCCCCc1ccc(OCCCC[n+]2ccc(C)cc2)c(CCCCC)c1	i	i	116.6	i	i	i	84.8	96.0
COc1ccc(-c2nc(-c3ccccc3)c(-c3cccs3)[nH]2)cc1OC	i	i	108.4	i	i	i	.	.
Cc1cc(-c2n[nH]c(=S)n2Cc2ccco2)nn1C	i	i	65.0*	i	i	i	101.6	98.4
COC1=C/C(=C/c2c(N)n3cc(C)sc3nc2=O)C=CC1=O	i	i	116.3	i	i	i	.	.
CCCCCc1ccc(OCCCC[n+]2ccccc2)c(CCCCC)c1	i	i	89.3	i	i	i	88.0	96.7
CCC(C)c1ccc(C(C)NC(=S)NC2CCCCC2)cc1 (stereo not given)	i	i	50.4*	i	i	i	83.6	90.4
Cc1c(F)cccc1NS(=O)(=O)c1ccccc1C#N	i	i	89.7	i	i	i	104.5	92.2

Source: PubChem BioAssay
